# Source: paper PMC9208026 (Journal of pharmacological sciences, 2022)
# How the values were obtained:
# [1] = test system: collagen-induced arthritis (CIA) joints; assay: Histopathology study of limbs; format: in vivo, DBA1 mice; details: MTX 1.5 mg/kg i.p., CIA mice limbs, H&E, N = 4
# [2] = test system: bovine type II collagen antibody; assay: Collagen antibody level in CIA mice serum; format: in vivo, DBA1 mice; details: CIA mice serum at end of study, ELISA, N = 6
# Procedure, shortened: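 Serum came from CIA DBA1 mice (N = 6 per group) at the end of the study, spun at 10,000 rpm for 10 min, then cleared at 10,000 rpm for 3 min and diluted 1:40,000. Anti-bovine type II collagen ELISA: wells blocked 1 h at room temperature; standards and samples 2 h; secondary antibody 1 h; TMB 15 min; stopped and read at A450. Levels were taken from a standard curve; mean ± SEM.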
compound,measurement,setting,value
"CN(Cc1cnc2nc(N)nc(N)c2n1)c1ccc(C(=O)N[C@@H](CCC(=O)O)C(=O)O)cc1 [MTX, Methotrexate]","histopathological changes (inflammation, synovial hyperplasia, cartilage/bone erosion)",[1],reduced occurrence of the changes
same,bovine collagen antibody level in serum compared to vehicle group,[2],lower
